# According to ChEMBL document CHEMBL1149321, “Synthesis, radiosynthesis, and biological evaluation of carbon-11 and iodine-123 labeled 2beta-carbomethoxy-3beta-[4'-((Z)-2-haloethenyl)phenyl]tropanes: candidate radioligands for in vivo imaging of the serotonin transporter” (J Med Chem, 2004):
# What was measured:
# [1] = system: Rattus norvegicus; experiment: Distribution of the radio labelled compound in occipital cortex of rat brain after intravenous administration in presence of reboxetine after 60 min; type: ADME, organism-based; settings: in vivo, 1 h
# In short: (§1)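 Male Sprague–Dawley rats (200–250 g) under ketamine/xylazine anaesthesia with tail-vein cannulas. Blocker or none given 15 min before ~20 μCi [123I] tracer iv in 0.2 mL 10% ethanol/saline; blocker dose 4 mg/kg.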
# [2] = system: Rattus norvegicus; experiment: Distribution in thyroid of rat brain after intravenous administration by using [123I]ZIET after 120 min; type: ADME, organism-based, Thyroid gland; settings: in vivo, 2 h
# In short: (§2)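 Male Sprague–Dawley rats (200–250 g), fed ad libitum, given ~20 μCi radiotracer iv via tail-vein cannula in 0.2 mL 10% ethanol/saline under ketamine/xylazine im anesthesia. Killed at 5, 30, 60 or 120 min (n = 5; n = 4 at 120 min). Brain regions dissected, weighed, gamma-counted with dose standards, decay-corrected; mean %ID/g ± SE.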
# [3] = system: Rattus norvegicus; experiment: Distribution in cerebellum of rat brain after intravenous administration by using [123I]ZIET after 30 min; type: ADME, organism-based; settings: in vivo, 0.5 h; in short: as §2
# [4] = Ratio of radioactivity in hypothalamus of rat brain to that of rat cerebellum after intravenous administration after 30 min; type: functional
# In short: (§3)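 Male Sprague–Dawley rats (200–250 g) given ~20 μCi [123I] tracer iv in 0.2 mL 10% ethanol/saline under ketamine/xylazine; killed at 5, 30, 60, 120 min (n = 5; n = 4 at 120 min). Brain regions dissected, gamma counted, decay-corrected to %ID/g; regional uptake divided by cerebellum.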
# [5] = system: Rattus norvegicus; experiment: Distribution of the radio labelled compound in hypothalamus of rat brain after intravenous administration in presence of reboxetine after 60 min; type: ADME, organism-based; settings: in vivo, 1 h; in short: as §1
# [6] = system: Rattus norvegicus; experiment: Distribution of the radio labelled compound in rest of rat brain after intravenous administration in presence of RTI-113 after 60 min; type: ADME, organism-based; settings: in vivo, 1 h; in short: as §1
# [7] = system: Rattus norvegicus; experiment: Distribution in brainstem of rat brain after intravenous administration by using [123I]ZIET after 30 min; type: ADME, organism-based; settings: in vivo, 0.5 h; in short: as §2
# [8] = Ratio of radioactivity in striatum of rat brain to that of rat cerebellum after intravenous administration after 120 min; type: functional; in short: as §3
# [9] = system: Rattus norvegicus; experiment: Distribution of the radio labelled compound in frontal cortex of rat brain after intravenous administration in presence of citalopram after 60 min; type: ADME, organism-based; settings: in vivo, 1 h; in short: as §1
# [10] = system: Rattus norvegicus; experiment: Distribution in striatum of rat brain after intravenous administration by using [123I]ZIET after 60 min; type: ADME, organism-based; settings: in vivo, 1 h; in short: as §2
# [11] = system: Rattus norvegicus; experiment: Distribution in striatum of rat brain after intravenous administration by using [123I]ZIET after 120 min; type: ADME, organism-based; settings: in vivo, 2 h; in short: as §2
# [12] = Ratio of radioactivity in brainstem of rat brain to that of rat cerebellum after intravenous administration after 120 min; type: functional; in short: as §3
# [13] = system: Rattus norvegicus; experiment: Distribution of the radio labelled compound in striatum of rat brain after intravenous administration in presence of RTI-113 after 60 min; type: ADME, organism-based; settings: in vivo, 1 h; in short: as §1
# [14] = Ratio of radioactivity in striatum of rat brain to that of rat cerebellum after intravenous administration after 5 min; type: functional; in short: as §3
# [15] = system: Rattus norvegicus; experiment: Distribution in hypothalamus of rat brain after intravenous administration by using [123I]ZIET after 5 min; type: ADME, organism-based; settings: in vivo; in short: as §2
# [16] = system: Rattus norvegicus; experiment: Distribution of the radio labelled compound in hippocampus of rat brain after intravenous administration in presence of RTI-113 after 60 min; type: ADME, organism-based; settings: in vivo, 1 h; in short: as §1
# [17] = system: Rattus norvegicus; experiment: Distribution of the radio labelled compound in cerebellum of rat brain after intravenous administration in presence of reboxetine after 60 min; type: ADME, organism-based; settings: in vivo, 1 h; in short: as §1
# [18] = system: Rattus norvegicus; experiment: Distribution of the radio labelled compound in hypothalamus of rat brain after intravenous administration in presence of RTI-113 after 60 min; type: ADME, organism-based; settings: in vivo, 1 h; in short: as §1
# [19] = Ratio of radioactivity in brainstem of rat brain to that of rat cerebellum after intravenous administration after 5 min; type: functional; in short: as §3
# [20] = system: Rattus norvegicus; experiment: Distribution of the radio labelled compound in frontal cortex of rat brain after intravenous administration in presence of RTI-113 after 60 min; type: ADME, organism-based; settings: in vivo, 1 h; in short: as §1
# [21] = system: Rattus norvegicus; experiment: Distribution of the radio labelled compound in blood of rat brain after intravenous administration in presence of RTI-113 after 60 min; type: ADME, organism-based; settings: in vivo, 1 h
# In short: (§4)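 Male Sprague–Dawley rats (200–250 g), ketamine/xylazine anesthesia, tail-vein cannula. Blocker (4 mg/kg) or nothing given 15 min before iv [123I]ZIET in 10% ethanol/saline. Killed 60 min post-tracer.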
# [22] = system: Rattus norvegicus; experiment: Distribution in cerebellum of rat brain after intravenous administration by using [123I]ZIET after 60 min; type: ADME, organism-based; settings: in vivo, 1 h; in short: as §2
# [23] = system: Rattus norvegicus; experiment: Distribution of the radio labelled compound in frontal cortex of rat brain after intravenous administration in presence of reboxetine after 60 min; type: ADME, organism-based; settings: in vivo, 1 h; in short: as §1
# [24] = Ratio of radioactivity in hippocampus of rat brain to that of rat cerebellum after intravenous administration after 5 min; type: functional; in short: as §3
# [25] = system: Rattus norvegicus; experiment: Distribution of the radio labelled compound in cerebellum of rat brain after intravenous administration in presence of citalopram after 60 min; type: ADME, organism-based; settings: in vivo, 1 h; in short: as §1
# [26] = system: Rattus norvegicus; experiment: Distribution of the radio labelled compound in hippocampus of rat brain after intravenous administration in presence of citalopram after 60 min; type: ADME, organism-based; settings: in vivo, 1 h; in short: as §1
# [27] = Ratio of radioactivity in frontal cortex of rat brain to that of rat cerebellum after intravenous administration after 60 min; type: functional; in short: as §3
# [28] = system: Rattus norvegicus; experiment: Distribution in frontal cortex of rat brain after intravenous administration by using [123I]ZIET after 60 min; type: ADME, organism-based; settings: in vivo, 1 h; in short: as §2
# [29] = system: Rattus norvegicus; experiment: Distribution of the radio labelled compound in brainstem of rat brain after intravenous administration in presence of citalopram after 60 min; type: ADME, organism-based; settings: in vivo, 1 h; in short: as §4
# [30] = Ratio of radioactivity in hippocampus of rat brain to that of rat cerebellum after intravenous administration after 120 min; type: functional; in short: as §3
# [31] = system: Rattus norvegicus; experiment: Distribution in thyroid of rat brain after intravenous administration by using [123I]ZIET after 60 min; type: ADME, organism-based, Thyroid gland; settings: in vivo, 1 h; in short: as §2
# [32] = system: Rattus norvegicus; experiment: Distribution in occipital cortex of rat brain after intravenous administration by using [123I]ZIET after 60 min; type: ADME, organism-based; settings: in vivo, 1 h; in short: as §2
# [33] = Ratio of radioactivity in frontal cortex of rat brain to that of rat cerebellum after intravenous administration after 5 min; type: functional; in short: as §3
# [34] = system: Rattus norvegicus; experiment: Distribution of the radio labelled compound in blood of rat brain after intravenous administration in presence of citalopram after 60 min; type: ADME, organism-based; settings: in vivo, 1 h; in short: as §4
# [35] = Ratio of radioactivity in brainstem of rat brain to that of rat cerebellum after intravenous administration after 30 min; type: functional; in short: as §3
# [36] = system: Rattus norvegicus; experiment: Distribution of the radio labelled compound in frontal cortex of rat brain after intravenous administration in absence of blocker after 60 min; type: ADME, organism-based; settings: in vivo, 1 h; in short: as §1
# [37] = Ratio of radioactivity in rest of rat brain to that of rat cerebellum after intravenous administration after 60 min; type: functional; in short: as §3
# [38] = system: Rattus norvegicus; experiment: Distribution in blood […] after intravenous administration by using [123I]-ZIET after 30 min; type: ADME, organism-based; settings: in vivo, 0.5 h; in short: as §2
# [39] = Ratio of radioactivity in striatum of rat brain to that of rat cerebellum after intravenous administration after 30 min; type: functional; in short: as §3
# [40] = system: Rattus norvegicus; experiment: Distribution of the radio labelled compound in rest of rat brain after intravenous administration in presence of citalopram after 60 min; type: ADME, organism-based; settings: in vivo, 1 h; in short: as §1
# [41] = system: Rattus norvegicus; experiment: Distribution in rest of rat brain after intravenous administration by using [123I]ZIET after 30 min; type: ADME, organism-based; settings: in vivo, 0.5 h; in short: as §2
# [42] = system: Rattus norvegicus; experiment: Distribution in thyroid of rat brain after intravenous administration by using [123I]ZIET after 5 min; type: ADME, organism-based, Thyroid gland; settings: in vivo; in short: as §2
# [43] = system: Rattus norvegicus; experiment: Distribution in frontal cortex of rat brain after intravenous administration by using [123I]ZIET after 5 min; type: ADME, organism-based; settings: in vivo; in short: as §2
# [44] = system: Rattus norvegicus; experiment: Distribution in hippocampus of rat brain after intravenous administration by using [123I]ZIET after 5 min; type: ADME, organism-based; settings: in vivo; in short: as §2
smiles,measurement,setting,value
COC(=O)C1C(c2ccc(/C=C\[123I])cc2)CC2CCC1N2C (centres undefined),Activity,[1],0.42
same,Activity,[2],2.12
same,Activity,[3],0.42
same,Ratio,[4],1.6
same,Activity,[5],0.46
same,Activity,[6],0.36
same,Activity,[7],0.65
same,Ratio,[8],3.7
same,Activity,[9],0.21
same,Activity,[10],0.71
same,Activity,[11],0.52
same,Ratio,[12],3
same,Activity,[13],0.45
same,Ratio,[14],1.1
same,Activity,[15],0.36
same,Activity,[16],0.42
same,Activity,[17],0.15
same,Activity,[18],0.55
same,Ratio,[19],1
same,Activity,[20],0.49
same,Activity,[21],0.24
same,Activity,[22],0.27
same,Activity,[23],0.47
same,Ratio,[24],1.1
same,Activity,[25],0.1
same,Activity,[26],0.17
same,Ratio,[27],2.6
same,Activity,[28],0.71
same,Activity,[29],0.14
same,Ratio,[30],3.4
same,Activity,[31],1.11
same,Activity,[32],0.63
same,Ratio,[33],1.3
same,Activity,[34],0.21
same,Ratio,[35],1.5
same,Activity,[36],0.53
same,Ratio,[37],2
same,Activity,[38],0.53
same,Ratio,[39],1.8
same,Activity,[40],0.18
same,Activity,[41],0.66
same,Activity,[42],0.08
same,Activity,[43],0.45
same,Activity,[44],0.38
